Columns and labels:
[1] = target: MAP kinase-activated protein kinase 2 (Homo sapiens, UniProt P49137); assay: Inhibition of MAPKAPK2 at 30 uM by microfluidic mobility shift assay
In short: (§1)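 Single-concentration screen, singlicate, 30 uM final (diluted from 1 mM DMSO solutions), fluorescently tagged peptide substrate appropriate to each kinase, ATP at apparent Km for each protein. Phosphorylated and unphosphorylated peptides separated electrophoretically; conversion is the phosphorylated peak area over the sum of both peaks. No-inhibitor and no-ATP controls; H89 reference on each plate.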

[2] = target: Ribosomal protein S6 kinase alpha-1 (Homo sapiens) (UniProt Q15418); assay: Inhibition of RSK1 at 30 uM by microfluidic mobility shift assay; in short: as §1
Chain of Ribosomal protein S6 kinase alpha-1 (Homo sapiens) (Q15418 whole entry): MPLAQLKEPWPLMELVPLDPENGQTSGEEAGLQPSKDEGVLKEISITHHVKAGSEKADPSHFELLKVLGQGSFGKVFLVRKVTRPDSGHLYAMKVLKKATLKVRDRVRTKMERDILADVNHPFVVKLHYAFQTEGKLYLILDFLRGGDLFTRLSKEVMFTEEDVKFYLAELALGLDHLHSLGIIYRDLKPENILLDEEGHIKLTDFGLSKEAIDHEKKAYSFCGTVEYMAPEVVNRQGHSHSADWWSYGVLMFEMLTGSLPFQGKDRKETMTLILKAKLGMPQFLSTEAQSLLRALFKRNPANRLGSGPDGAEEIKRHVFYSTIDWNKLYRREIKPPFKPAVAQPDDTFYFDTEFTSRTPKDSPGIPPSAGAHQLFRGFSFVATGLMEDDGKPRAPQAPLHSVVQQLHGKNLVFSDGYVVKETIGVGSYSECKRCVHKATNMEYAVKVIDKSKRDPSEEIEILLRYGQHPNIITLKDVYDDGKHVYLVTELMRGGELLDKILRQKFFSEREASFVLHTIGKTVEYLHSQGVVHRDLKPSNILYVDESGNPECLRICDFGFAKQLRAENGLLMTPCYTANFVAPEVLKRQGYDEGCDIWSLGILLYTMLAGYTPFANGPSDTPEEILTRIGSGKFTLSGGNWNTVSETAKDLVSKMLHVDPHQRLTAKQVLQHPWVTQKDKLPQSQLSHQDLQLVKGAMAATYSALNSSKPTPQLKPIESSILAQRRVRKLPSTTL

[3] = target: T1, MAP kinase-activated protein kinase 5 (Homo sapiens) (UniProt Q8IW41); assay: Inhibition of PRAK1 at 30 uM by microfluidic mobility shift assay; in short: as §1
T1 sequence (whole entry): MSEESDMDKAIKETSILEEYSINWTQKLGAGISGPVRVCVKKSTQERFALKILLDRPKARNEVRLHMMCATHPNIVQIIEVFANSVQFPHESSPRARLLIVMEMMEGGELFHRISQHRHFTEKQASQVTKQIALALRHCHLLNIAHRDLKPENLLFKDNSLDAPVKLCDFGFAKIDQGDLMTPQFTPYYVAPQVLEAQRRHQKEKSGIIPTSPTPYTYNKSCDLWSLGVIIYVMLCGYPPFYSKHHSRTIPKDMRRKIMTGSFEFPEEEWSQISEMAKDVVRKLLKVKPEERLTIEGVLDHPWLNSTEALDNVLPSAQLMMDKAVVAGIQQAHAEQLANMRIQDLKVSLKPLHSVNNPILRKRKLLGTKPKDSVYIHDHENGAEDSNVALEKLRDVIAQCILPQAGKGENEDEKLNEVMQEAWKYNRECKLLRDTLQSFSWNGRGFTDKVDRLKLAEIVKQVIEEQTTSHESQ

[4] = target: Mitogen-activated protein kinase 3 (Homo sapiens) (UniProt P27361); assay: Inhibition of ERK1 at 30 uM by microfluidic mobility shift assay; in short: as §1
Chain of Mitogen-activated protein kinase 3 (Homo sapiens) (P27361 whole entry): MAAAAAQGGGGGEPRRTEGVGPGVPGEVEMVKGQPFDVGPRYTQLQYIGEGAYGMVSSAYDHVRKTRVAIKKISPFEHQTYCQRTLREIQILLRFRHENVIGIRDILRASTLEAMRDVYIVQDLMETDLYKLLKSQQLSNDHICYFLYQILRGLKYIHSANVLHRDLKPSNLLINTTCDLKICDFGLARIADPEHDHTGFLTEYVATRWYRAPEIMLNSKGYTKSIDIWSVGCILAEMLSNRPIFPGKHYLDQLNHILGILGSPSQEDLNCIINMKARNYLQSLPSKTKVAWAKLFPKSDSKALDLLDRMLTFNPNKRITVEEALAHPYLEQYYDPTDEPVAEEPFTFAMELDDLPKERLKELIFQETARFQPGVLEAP

[5] = target: T2, Serine/threonine-protein kinase D2 (Homo sapiens) (UniProt Q9BZL6); assay: Inhibition of PKD2 at 30 uM by microfluidic mobility shift assay; in short: as §1
T2 sequence (whole entry): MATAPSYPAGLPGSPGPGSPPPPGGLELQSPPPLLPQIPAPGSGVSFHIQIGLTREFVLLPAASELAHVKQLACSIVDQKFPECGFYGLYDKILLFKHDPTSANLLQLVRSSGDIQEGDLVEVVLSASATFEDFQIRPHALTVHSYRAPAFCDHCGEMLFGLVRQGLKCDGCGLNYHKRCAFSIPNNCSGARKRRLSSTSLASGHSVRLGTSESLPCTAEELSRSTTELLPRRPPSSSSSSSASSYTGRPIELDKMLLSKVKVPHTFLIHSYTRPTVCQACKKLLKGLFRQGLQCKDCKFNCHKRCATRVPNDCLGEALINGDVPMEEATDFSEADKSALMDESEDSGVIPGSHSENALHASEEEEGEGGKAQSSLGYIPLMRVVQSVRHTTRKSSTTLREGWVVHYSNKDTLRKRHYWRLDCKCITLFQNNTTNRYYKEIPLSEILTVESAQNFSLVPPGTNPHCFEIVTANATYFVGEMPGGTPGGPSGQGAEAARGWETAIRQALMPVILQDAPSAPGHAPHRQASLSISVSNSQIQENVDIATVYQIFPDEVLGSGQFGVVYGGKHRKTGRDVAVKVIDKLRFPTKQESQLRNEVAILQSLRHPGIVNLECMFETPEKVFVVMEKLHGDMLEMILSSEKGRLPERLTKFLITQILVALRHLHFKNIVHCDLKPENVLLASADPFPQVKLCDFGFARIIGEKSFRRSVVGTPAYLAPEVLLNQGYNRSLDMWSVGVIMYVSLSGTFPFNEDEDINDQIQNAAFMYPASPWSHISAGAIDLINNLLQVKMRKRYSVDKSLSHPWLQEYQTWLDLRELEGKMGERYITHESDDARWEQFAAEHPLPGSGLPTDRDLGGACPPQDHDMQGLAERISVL

[6] = target: T3, Serine/threonine-protein kinase Chk1 (Homo sapiens) (UniProt O14757); assay: Inhibition of CHK1 at 30 uM by microfluidic mobility shift assay; in short: as §1
T3 sequence (whole entry): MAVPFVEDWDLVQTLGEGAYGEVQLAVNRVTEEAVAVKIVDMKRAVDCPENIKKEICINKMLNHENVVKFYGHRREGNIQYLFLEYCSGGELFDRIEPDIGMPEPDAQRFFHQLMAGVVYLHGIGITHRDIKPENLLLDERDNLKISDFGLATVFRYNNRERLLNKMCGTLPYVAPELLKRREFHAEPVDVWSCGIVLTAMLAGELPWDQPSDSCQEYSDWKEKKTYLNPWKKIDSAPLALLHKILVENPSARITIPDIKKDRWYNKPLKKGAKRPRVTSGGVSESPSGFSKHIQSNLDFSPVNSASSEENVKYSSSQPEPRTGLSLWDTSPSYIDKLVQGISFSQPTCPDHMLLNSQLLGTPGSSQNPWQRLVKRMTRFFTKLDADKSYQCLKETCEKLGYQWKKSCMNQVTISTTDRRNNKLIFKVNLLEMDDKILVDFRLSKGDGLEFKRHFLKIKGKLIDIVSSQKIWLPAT

[7] = target: Tyrosine-protein kinase ABL1 (Homo sapiens, UniProt P00519); assay: Inhibition of ABL at 30 uM by microfluidic mobility shift assay; in short: as §1
Chain of Tyrosine-protein kinase ABL1 (P00519 whole entry): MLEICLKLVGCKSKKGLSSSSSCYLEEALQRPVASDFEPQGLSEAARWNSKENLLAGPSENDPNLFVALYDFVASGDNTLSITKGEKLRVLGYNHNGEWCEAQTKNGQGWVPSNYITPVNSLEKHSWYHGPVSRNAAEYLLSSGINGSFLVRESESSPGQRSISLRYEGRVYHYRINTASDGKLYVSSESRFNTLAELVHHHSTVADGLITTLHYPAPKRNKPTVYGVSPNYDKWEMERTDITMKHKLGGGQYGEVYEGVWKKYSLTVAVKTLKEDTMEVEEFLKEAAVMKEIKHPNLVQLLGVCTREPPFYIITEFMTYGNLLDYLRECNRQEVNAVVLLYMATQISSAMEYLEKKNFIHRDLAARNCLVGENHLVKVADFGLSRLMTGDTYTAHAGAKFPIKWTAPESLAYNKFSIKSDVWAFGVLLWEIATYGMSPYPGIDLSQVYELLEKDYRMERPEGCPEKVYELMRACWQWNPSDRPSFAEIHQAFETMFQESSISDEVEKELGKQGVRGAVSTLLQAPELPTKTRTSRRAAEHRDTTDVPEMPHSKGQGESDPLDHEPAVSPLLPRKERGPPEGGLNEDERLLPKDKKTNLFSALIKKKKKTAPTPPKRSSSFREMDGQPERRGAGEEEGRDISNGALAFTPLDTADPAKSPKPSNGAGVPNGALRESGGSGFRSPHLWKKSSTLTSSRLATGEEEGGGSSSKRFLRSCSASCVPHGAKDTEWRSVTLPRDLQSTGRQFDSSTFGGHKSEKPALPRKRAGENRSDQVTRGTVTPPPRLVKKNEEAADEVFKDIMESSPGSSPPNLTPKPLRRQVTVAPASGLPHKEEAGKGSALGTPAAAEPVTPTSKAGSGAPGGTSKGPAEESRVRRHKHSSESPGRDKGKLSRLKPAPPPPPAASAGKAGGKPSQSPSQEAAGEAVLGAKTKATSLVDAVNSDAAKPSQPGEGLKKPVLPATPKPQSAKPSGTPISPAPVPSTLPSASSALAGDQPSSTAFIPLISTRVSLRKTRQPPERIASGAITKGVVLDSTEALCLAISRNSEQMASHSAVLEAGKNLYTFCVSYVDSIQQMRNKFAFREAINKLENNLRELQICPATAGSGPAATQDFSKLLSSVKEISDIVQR

[8] = target: Tyrosine-protein kinase Fyn (Homo sapiens, UniProt P06241); assay: Inhibition of FYN at 30 uM by microfluidic mobility shift assay; in short: as §1
Chain of Tyrosine-protein kinase Fyn (P06241 2-537 limits assumed): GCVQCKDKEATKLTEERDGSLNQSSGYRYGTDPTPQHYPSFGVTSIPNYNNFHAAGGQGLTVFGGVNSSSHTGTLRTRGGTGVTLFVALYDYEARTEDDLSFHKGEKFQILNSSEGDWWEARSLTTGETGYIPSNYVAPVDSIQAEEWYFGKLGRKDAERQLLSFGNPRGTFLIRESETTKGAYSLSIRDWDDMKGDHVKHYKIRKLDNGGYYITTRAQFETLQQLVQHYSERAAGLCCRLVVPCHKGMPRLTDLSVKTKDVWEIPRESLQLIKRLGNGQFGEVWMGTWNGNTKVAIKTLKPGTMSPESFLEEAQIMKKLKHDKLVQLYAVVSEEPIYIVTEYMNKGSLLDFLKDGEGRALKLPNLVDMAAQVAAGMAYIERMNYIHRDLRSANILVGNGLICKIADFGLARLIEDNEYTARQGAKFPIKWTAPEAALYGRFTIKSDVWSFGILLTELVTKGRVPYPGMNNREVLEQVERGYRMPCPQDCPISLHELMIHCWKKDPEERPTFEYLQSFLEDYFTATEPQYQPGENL

[9] = target: Tyrosine-protein kinase Lyn (Homo sapiens, UniProt P07948); assay: Inhibition of LYN at 30 uM by microfluidic mobility shift assay; in short: as §1
Chain of Tyrosine-protein kinase Lyn (P07948 2-512 limits assumed): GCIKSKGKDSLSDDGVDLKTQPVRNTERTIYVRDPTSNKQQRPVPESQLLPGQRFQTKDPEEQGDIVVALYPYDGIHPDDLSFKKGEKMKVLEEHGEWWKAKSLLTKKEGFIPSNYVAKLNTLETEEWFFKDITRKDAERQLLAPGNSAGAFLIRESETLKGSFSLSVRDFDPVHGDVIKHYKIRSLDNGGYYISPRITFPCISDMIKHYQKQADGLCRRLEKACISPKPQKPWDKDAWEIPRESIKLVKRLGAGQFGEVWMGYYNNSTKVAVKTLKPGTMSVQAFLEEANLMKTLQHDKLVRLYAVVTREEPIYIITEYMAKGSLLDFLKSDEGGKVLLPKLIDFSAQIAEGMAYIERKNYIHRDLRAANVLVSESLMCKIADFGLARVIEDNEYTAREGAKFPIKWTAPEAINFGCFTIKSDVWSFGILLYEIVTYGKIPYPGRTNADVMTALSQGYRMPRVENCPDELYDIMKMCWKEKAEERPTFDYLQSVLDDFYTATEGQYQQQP

[10] = target: Tyrosine-protein kinase Lck (Homo sapiens, UniProt P06239); assay: Inhibition of LCK at 30 uM by microfluidic mobility shift assay; in short: as §1
Chain of Tyrosine-protein kinase Lck (P06239 2-509 limits assumed): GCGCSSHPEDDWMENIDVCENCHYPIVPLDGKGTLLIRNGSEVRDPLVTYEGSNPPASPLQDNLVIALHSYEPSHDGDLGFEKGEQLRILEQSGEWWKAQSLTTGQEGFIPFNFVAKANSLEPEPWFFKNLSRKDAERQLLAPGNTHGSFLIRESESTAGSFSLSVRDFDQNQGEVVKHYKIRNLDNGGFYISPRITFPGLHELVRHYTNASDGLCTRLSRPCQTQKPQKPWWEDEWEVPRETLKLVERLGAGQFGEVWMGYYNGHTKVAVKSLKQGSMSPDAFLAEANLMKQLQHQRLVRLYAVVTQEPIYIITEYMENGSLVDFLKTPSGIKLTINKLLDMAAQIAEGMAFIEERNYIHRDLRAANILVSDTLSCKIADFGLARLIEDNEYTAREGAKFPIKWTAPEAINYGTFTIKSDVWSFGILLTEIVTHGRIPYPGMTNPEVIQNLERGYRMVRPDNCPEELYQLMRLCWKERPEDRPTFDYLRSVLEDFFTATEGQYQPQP

[11] = target: Proto-oncogene tyrosine-protein kinase Src (Homo sapiens, UniProt P12931); assay: Inhibition of SRC at 30 uM by microfluidic mobility shift assay; in short: as §1
Chain of Proto-oncogene tyrosine-protein kinase Src (P12931 2-536 limits assumed): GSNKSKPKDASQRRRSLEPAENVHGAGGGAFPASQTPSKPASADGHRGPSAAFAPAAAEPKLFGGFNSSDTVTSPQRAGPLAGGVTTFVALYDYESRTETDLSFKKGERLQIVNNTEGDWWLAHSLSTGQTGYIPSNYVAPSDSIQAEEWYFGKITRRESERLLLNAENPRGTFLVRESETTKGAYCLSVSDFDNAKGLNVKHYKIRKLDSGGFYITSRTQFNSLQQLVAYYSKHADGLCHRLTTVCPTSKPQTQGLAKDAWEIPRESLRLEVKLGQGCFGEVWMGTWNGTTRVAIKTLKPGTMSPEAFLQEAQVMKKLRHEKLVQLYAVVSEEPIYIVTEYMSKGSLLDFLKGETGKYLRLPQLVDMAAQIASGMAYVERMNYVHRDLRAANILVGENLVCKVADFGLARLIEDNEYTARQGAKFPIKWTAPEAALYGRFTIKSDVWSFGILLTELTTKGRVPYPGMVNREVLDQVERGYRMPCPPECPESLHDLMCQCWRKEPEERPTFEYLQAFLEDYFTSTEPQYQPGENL

[12] = target: Mitogen-activated protein kinase 1 (Homo sapiens) (UniProt P28482); assay: Inhibition of ERK2 at 30 uM by microfluidic mobility shift assay; in short: as §1
[13] = Inhibition of PKA at 30 uM by microfluidic mobility shift assay; in short: as §1
[14] = target: RAC-beta serine/threonine-protein kinase (Homo sapiens) (UniProt P31751); assay: Inhibition of AKT2 at 30 uM by microfluidic mobility shift assay; in short: as §1
[15] = target: Mitogen-activated protein kinase 14 (Homo sapiens, UniProt Q16539); assay: Inhibition of p38alpha at 30 uM by microfluidic mobility shift assay; in short: as §1
[16] = target: RAC-alpha serine/threonine-protein kinase (Homo sapiens) (UniProt P31749); assay: Inhibition of AKT1 at 30 uM by microfluidic mobility shift assay; in short: as §1
[17] = target: Ribosomal protein S6 kinase alpha-5 (Homo sapiens) (UniProt O75582); assay: Inhibition of MSK1 at 30 uM by microfluidic mobility shift assay; in short: as §1

Chain of MAP kinase-activated protein kinase 2 (P49137 whole entry, looked up): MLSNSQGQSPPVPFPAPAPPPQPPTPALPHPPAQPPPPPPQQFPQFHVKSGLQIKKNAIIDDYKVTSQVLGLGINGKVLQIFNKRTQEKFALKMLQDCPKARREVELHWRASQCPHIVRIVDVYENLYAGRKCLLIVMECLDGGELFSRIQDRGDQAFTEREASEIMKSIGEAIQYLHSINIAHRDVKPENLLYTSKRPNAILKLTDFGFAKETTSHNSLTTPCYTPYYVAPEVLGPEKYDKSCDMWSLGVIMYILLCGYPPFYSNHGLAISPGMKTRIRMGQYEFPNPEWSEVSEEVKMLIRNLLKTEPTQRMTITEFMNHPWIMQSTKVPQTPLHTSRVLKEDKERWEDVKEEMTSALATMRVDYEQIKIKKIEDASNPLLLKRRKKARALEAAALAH

inhibition [1] [%] | inhibition [2] [%] | inhibition [3] [%] | inhibition [4] [%] | inhibition [5] [%] | inhibition [6] [%] | inhibition [7] [%] | inhibition [8] [%] | inhibition [9] [%] | inhibition [10] [%] | inhibition [11] [%] | inhibition [12] [%] | inhibition [13] [%] | inhibition [14] [%] | inhibition [15] [%] | inhibition [16] [%] | inhibition [17] [%] | Structure (SMILES)
-1 | 3 | 6 | 21 | 20 | 3 | 86 | 77 | 86 | 72 | 87 | 13 | 6 | 0 | 68 | 15 | 7 | COc1ccccc1-c1cc2nn(-c3ccccc3)c(N)c2c(=O)[nH]1
6 | 5 | -1 | 2 | 16 | 2 | 33 | 41 | 40 | 15 | 37 | 0 | -3 | 0 | 7 | 10 | -4 | Nc1c2c(=O)[nH]c(-c3ccccc3)cc2nn1-c1ccccn1
55 | 16 | 11 | 9 | 15 | 29 | 61 | 62 | 63 | 44 | 74 | -3 | 88 | 7 | 6 | -1 | 39 | Nc1n[nH]c2cc(-c3ccc(N4CCOCC4)cc3)[nH]c(=O)c12
9 | 4 | 3 | 3 | 9 | 4 | 10 | 21 | 13 | 8 | 12 | 2 | -2 | 40 | 5 | -9 | 3 | CC(=O)Nc1nn(C)c2cc(-c3ccccc3)[nH]c(=O)c12
41 | 24 | 18 | 11 | 33 | 29 | 40 | 54 | 49 | 56 | 63 | 12 | 42 | 8 | 17 | 2 | 35 | Nc1n[nH]c2cc(-c3ccccn3)[nH]c(=O)c12
26 | -4 | 3 | 9 | 8 | 15 | 19 | 11 | 10 | 12 | 12 | 9 | -1 | 0 | -1 | 5 | 6 | Cc1cc2nc(N)nc(N)c2c(=O)[nH]1
45 | 14 | 26 | 13 | 34 | 67 | 80 | 65 | 54 | 65 | 80 | 4 | 81 | -1 | 3 | 8 | 29 | CN1CCN(c2ccc(-c3cc4c(c(N)nn4C)c(=O)[nH]3)cc2)CC1
7 | 4 | 12 | 8 | 28 | 5 | 89 | 88 | 90 | 75 | 89 | 3 | -6 | 0 | 38 | 16 | 6 | COc1ccc(-c2cc3nn(-c4ccccc4)c(N)c3c(=O)[nH]2)cc1
4 | 6 | 2 | 4 | 15 | 7 | 95 | 96 | 97 | 91 | 98 | 6 | 0 | 8 | 32 | 4 | 4 | Nc1c2c(=O)[nH]c(-c3ccccn3)cc2nn1-c1ccccc1
56 | 20 | 10 | 20 | 17 | 13 | 44 | 42 | 49 | 48 | 62 | 15 | 48 | 2 | 10 | 4 | 49 | COc1cccc(-c2cc3[nH]nc(N)c3c(=O)[nH]2)c1
55 | 26 | 11 | 4 | 15 | 54 | 86 | 76 | 76 | 74 | 85 | -2 | 98 | 6 | 7 | 9 | 83 | CN1CCN(c2ccc(-c3cc4[nH]nc(N)c4c(=O)[nH]3)cc2)CC1

Reference: ChEMBL document CHEMBL1811853, “Design and evaluation of 3-aminopyrazolopyridinone kinase inhibitors inspired by the natural product indirubin” (Bioorg Med Chem, 2011)
